This note sets out measurements from ChEMBL document CHEMBL3745678, “Novel β-Carboline/Hydroxamic Acid Hybrids Targeting Both Histone Deacetylase and DNA Display High Anticancer Activity via Regulation of the p53 Signaling Pathway” (J Med Chem, 2015).

Series [1] concerns HCT-116. As to the kind of experiment: Induction of DNA damage in human HCT116 cells assessed as histone H2AX phosphorylation at S139 at 20 uM after 12 hrs by western blot analysis. The class given is functional, cell-based. In short, it runs like this:
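HCT116 cells treated for 12 h, then lysed on ice in PBS with 1% Nonidet P-40, 0.5% sodium deoxycholate, 0.1% SDS and protease inhibitors. Up to 50 µg protein run on SDS-PAGE and blotted to PVDF. Probed overnight at 4 °C with anti-H2AX S139ph, with ECL detection. Band intensity scanned relative to β-actin, three separate experiments.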
(In general: Immunoblotting shows a protein as a band on a membrane.)

The next series has as its target Histone deacetylase. In words: Inhibition of HDAC in human HeLa cell nuclear extract using Boc-Lys (Ac)-AMC as substrate after 60 mins by fluorometric analysis. The series is classed as cell-based.
Series [2] can be described thus: Antiproliferative activity against human HCT116 cells assessed as cell viability after 48 hrs by MTT assay. As to conditions: for IC50: Homo sapiens, HCT-116, 48 h. The class given is functional, cell-based, HCT-116. Background: Formazan colour is commonly taken as a measure of viable cells.
Series [3] can be described thus: Antiproliferative activity against human SW620 cells assessed as cell viability after 48 hrs by MTT assay. The series is classed as functional, cell-based. The settings on record: SW-620, 48 h.
Series [4] has as its system LoVo. In words: Antiproliferative activity against human LoVo cells assessed as cell viability after 48 hrs by MTT assay. The class given is functional, cell-based.
Series [5] concerns HCT-116. As to the kind of experiment: Antiproliferative activity against human HCT116 cells at 25 uM after 48 hrs by MTT assay. The series is classed as functional, cell-based. In short, it runs like this:
(§1)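 Single-point screen at 25 µM in HCT116, SW620 and LOVO cells. Cells seeded at 10^4 cells/ml in DMEM + 10% FBS and left to adhere overnight at 37 °C, 5% CO2. MTT read 48 h after dosing with 0.1% DMSO as the negative control. Inhibition % = (1 − OD treated/OD control) × 100; mean ± SD of three measurements.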

The subject of the next series is SW480. In words: Antiproliferative activity against human SW480 cells assessed as cell viability after 48 hrs by MTT assay. The class given is functional, cell-based. As to conditions: SW480, 48 h.
For the next series, the system named is SW-620. As to the kind of experiment: Antiproliferative activity against human SW620 cells at 25 uM after 48 hrs by MTT assay. The class given is functional, cell-based. A digest of the protocol:
as §1

Series [6] deals with LoVo. As to the kind of experiment: Antiproliferative activity against human LoVo cells at 25 uM after 48 hrs by MTT assay. The class given is functional, cell-based. In short, it runs like this:
as §1

Series [7] has as its system HCT-116. In words: Potency index, ratio of SAHA IC50 to compound IC50 for human HCT116 cells. The series is classed as functional. A digest of the protocol: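 HCT116 cells seeded at 10^4 cells/ml and adhered overnight, then treated 48 h over a concentration series with 0.1% DMSO as control. MTT readout; IC50 derived from inhibition % = (1 − OD treated/OD control) × 100, three independent measurements. Index = SAHA IC50 ÷ compound IC50.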

In another series the target is Histone deacetylase 1 (Homo sapiens, UniProt Q13547). In words: Inhibition of recombinant human HDAC1 using Boc-Lys (Ac)-AMC as substrate after 60 mins by fluorometric analysis.
In series [8] the target is T1, Protein deacetylase HDAC6 (Homo sapiens, UniProt Q9UBN7).
T1 sequence (Q9UBN7 whole entry): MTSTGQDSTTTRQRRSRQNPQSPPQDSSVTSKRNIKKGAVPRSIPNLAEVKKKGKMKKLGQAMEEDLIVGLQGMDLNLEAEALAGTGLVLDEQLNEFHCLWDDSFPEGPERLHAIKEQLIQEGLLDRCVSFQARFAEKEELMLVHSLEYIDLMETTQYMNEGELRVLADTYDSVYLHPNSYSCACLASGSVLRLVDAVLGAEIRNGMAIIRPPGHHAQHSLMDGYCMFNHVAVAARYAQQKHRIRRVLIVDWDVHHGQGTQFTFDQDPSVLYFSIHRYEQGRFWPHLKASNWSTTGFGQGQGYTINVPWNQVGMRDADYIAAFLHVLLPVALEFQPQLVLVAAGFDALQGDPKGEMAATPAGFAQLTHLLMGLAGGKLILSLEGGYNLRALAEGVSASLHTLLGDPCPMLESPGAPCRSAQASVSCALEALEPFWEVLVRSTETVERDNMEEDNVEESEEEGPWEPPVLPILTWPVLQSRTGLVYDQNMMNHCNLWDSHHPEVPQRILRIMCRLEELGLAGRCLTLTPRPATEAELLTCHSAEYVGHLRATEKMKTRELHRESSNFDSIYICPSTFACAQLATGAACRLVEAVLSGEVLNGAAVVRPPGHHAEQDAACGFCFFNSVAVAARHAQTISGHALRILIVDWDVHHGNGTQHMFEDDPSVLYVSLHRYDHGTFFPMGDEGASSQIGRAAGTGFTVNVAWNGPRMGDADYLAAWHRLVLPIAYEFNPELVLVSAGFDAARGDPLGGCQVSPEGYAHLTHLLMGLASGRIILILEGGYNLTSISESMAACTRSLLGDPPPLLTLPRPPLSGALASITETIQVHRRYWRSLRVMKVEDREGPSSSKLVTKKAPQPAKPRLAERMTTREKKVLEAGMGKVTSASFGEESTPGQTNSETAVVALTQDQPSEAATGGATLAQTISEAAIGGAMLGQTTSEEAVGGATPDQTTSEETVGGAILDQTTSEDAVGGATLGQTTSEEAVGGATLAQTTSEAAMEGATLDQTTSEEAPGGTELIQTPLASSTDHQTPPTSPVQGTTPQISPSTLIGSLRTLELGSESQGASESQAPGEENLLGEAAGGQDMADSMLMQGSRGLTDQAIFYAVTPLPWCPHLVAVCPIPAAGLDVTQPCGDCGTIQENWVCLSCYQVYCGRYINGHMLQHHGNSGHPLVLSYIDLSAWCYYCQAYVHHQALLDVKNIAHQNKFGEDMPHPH
In words: Inhibition of recombinant human HDAC6 using Boc-Lys (Ac)-AMC as substrate after 60 mins by fluorometric analysis.

A further series deals with T2, Histone deacetylase 8 (Homo sapiens, UniProt Q9BY41).
T2 sequence (Q9BY41 whole entry): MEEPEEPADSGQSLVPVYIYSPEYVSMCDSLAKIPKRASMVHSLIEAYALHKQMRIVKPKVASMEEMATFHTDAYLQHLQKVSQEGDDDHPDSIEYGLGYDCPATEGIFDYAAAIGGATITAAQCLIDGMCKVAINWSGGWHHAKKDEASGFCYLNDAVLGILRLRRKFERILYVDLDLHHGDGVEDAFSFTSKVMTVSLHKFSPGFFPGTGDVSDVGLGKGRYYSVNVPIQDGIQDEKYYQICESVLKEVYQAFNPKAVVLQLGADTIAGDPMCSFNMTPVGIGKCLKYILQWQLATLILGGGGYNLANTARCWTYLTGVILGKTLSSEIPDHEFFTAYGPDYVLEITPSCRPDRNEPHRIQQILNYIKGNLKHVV
In words: Inhibition of recombinant human HDAC8 using Boc-Lys (Ac)-AMC as substrate after 60 mins by fluorometric analysis.

Series [9] concerns HCT-116. As to the kind of experiment: Induction of DNA damage in human HCT116 cells assessed as histone H2AX phosphorylation at S139 at 1 to 5 uM after 12 hrs by western blot analysis. The class given is functional, cell-based. In short, it runs like this:
(§2)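 DNA-damage marker. HCT116 cells treated 12 h with compound or vehicle. Lysates immunoblotted with anti-H2AX S139ph, and β-actin served as the control. Relative levels were obtained by densitometric scanning; means ± SD of three separate experiments.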

In series [10] the target is Cellular tumor antigen p53 (Homo sapiens) (UniProt P04637). As to the kind of experiment: Activation of p53 in human HCT116 cell at 0.1 to 5 uM after 12 hrs by western blot analysis. As to conditions: HCT-116. The class given is cell-based. In short, it runs like this:
(§3)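 HCT116 cells exposed 12 h to compound or vehicle, then lysed on ice in PBS with 1% NP-40, 0.5% deoxycholate, 0.1% SDS and protease inhibitors. Up to 50 µg protein run on SDS-PAGE and immunoblotted for phospho-p53 (Ser15), p53 and p21. Bands quantified by densitometry against β-actin; mean ± SD of three experiments.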

Series [11] has the same target. As to the kind of experiment: Activation of p53 in human HCT116 cells assessed as p53 phosphorylation at ser15 residue at 0.1 to 5 uM after 12 hrs by western blot analysis. The series is classed as cell-based. As to conditions: HCT-116. In short, it runs like this: as §3
Series [12] shares this target. In words: Induction of p53 activation in human HCT116 cells assessed as upregulation of p21 expression at 0.1 to 5 uM after 12 hrs by western blot analysis. The series is classed as cell-based. As to conditions: HCT-116. A digest of the protocol: as §3
The nature of series [13]: Antitumor activity against human HCT116 cells xenografted in BALB/c mouse assessed as tumor weight at 90 mg/kg, po measured twice per week over 22 days (reference value: 1.38 +/- 0.13 g). The class given is functional, HCT-116. Background: In xenograft studies the graft and the host belong to different species.
Series [14] in a line: Cytotoxicity against rat IEC-18 cells assessed as survival after 48 hrs by MTT assay. The series is classed as cell-based. A digest of the protocol: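 HCT116 and rat IEC-18 cells incubated 48 h over a 0–5 µM range. Viability measured by MTT and expressed as % of control. GI50 taken from the inhibition curves; three independent experiments.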
Series [15] has as its system HCT-116. In words: Induction of apoptosis in human HCT116 cells at 5 uM after 48 hrs by annexin V-FITC/propidium iodide staining-based flow cytometric analysis. The series is classed as functional. A digest of the protocol:
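HCT116 cells cultured overnight, then exposed in triplicate for 48 h to 0.1, 1.0 or 5.0 µM, SAHA 5.0 µM or vehicle. Stained with FITC-Annexin V/PI for 15 min at room temperature.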

For series [16], the system named is HCT-116. In words: Induction of PARP cleavage in human HCT116 cells at 1 to 5 uM after 48 hrs by western blot analysis. The class given is functional, cell-based. In short, it runs like this: (§4)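 HCT116 cells treated 48 h with or without compound. Western blots probed for Bax, Bcl-2, cleaved caspase-3 and PARP. Band intensities relative to β-actin by densitometry; means ± SD from three separate experiments.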

In series [17] the test system is HCT-116. In words: Induction of caspase-3 cleavage in human HCT116 cells at 1 to 5 uM after 48 hrs by western blot analysis. The series is classed as functional, cell-based. A digest of the protocol: as §4
Series [18] relates to HCT-116. In words: Induction of DNA damage in human HCT116 cells assessed as histone H2AX phosphorylation at S139 after 12 hrs by western blot analysis. The series is classed as functional, cell-based. A digest of the protocol:
as §2

The target in series [19] is Cellular tumor antigen p53 (Homo sapiens) (UniProt P04637). As to the kind of experiment: Induction of p53 activation in human HCT116 cells assessed as upregulation of p21 expression at 1 to 5 uM after 12 hrs by western blot analysis. The class given is cell-based. As to conditions: HCT-116. A digest of the protocol:
as §3

Molecules are shown by their SMILES. Calls of active or inactive are those of the source. The calls are words filed in the database; no cut-off is given here. A value given as a limit tells only on which side of the number the result lay.

Cellular tumor antigen p53 (Homo sapiens), sequence (P04637 whole entry, looked up): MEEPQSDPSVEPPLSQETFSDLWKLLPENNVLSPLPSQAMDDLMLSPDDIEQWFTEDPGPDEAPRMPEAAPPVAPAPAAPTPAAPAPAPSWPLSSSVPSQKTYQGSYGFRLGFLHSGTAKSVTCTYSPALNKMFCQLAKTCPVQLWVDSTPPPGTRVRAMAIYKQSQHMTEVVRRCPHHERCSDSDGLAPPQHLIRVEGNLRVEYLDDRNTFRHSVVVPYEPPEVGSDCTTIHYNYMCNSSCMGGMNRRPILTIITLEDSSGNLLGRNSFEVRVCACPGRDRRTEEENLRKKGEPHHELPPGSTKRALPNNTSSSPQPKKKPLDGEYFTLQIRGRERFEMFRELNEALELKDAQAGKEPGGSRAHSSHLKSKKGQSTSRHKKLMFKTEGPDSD
Histone deacetylase 1, sequence (Q13547 whole entry): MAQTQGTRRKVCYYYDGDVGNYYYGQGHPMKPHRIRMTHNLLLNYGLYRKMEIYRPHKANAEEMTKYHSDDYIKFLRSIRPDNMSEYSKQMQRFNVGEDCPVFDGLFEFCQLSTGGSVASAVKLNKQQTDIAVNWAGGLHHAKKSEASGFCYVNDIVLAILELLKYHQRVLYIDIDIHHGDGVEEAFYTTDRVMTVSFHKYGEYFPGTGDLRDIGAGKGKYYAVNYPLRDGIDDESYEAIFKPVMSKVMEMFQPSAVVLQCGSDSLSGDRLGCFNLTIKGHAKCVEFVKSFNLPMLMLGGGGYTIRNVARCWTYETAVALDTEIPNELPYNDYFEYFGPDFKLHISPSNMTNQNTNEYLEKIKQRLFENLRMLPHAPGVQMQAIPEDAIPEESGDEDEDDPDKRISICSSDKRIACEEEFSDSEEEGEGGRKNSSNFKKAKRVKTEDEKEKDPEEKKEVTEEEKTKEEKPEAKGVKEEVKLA

On to `COc1ccc2c(c1)[nH]c1c(C)nccc12` [HARMINE], for which the outcome in the series on HCT-116 [1] was Active. The concentration for half-maximal inhibition (IC50) is > 10 µM on Histone deacetylase, 46.7 µM in [2], 42.8 µM in series [3] and 53.2 µM in the series on LoVo [4].

As to `COc1ccc(-c2nc(C(=O)NCCCC(=O)NO)cc3c2[nH]c2ccccc23)cc1`, the half-maximal inhibitory concentration (IC50) on Histone deacetylase came out at 0.67 µM; in series [2] it was 2.72 µM; in [3], 4.46 µM; in the series with LoVo [4] it was 3.77 µM; in the series on SW480 it was 4.65 µM; at Histone deacetylase 1, 0.13 µM. Moreover, the figures for the IC50 (in series [8]; at Histone deacetylase 8) were 0.061 µM and 0.39 µM, respectively. Besides, the result with HCT-116 [5], in the series on SW-620 and in the series on LoVo [6] was Active. The “Ratio IC50” value with HCT-116 [7] turned out to be 2.

In the case of `O=C(CCCCCCC(=O)Nc1ccccc1)NO` [VORINOSTAT], the result (with HCT-116 [9]; in series [12]; in the series with HCT-116 [16]; with HCT-116 [17]) was Active. In addition, the outcome in series [10] and in [11] was inactive. Further, the Activity in series [13] came out at 0.62 g; in the series with HCT-116 [15] it was 34.3%. Also, the 50% growth inhibitory concentration (GI50) in series [2] was determined as 4.64 µM. For the same compound, in series [14], the GI50 at 48 h was 9.95 µM.

`COc1ccc(-c2nc(NC(=O)NCCCC(=O)NO)cc3c4ccccc4n(C)c23)cc1`: the Activity entry in the series with HCT-116 [18] was “Dose-dependent effect”. Besides, the result (in the series on HCT-116 [9]; in series [19]) was Active. Besides, the IC50 came out at 0.51 µM against Histone deacetylase; 1.33 µM in series [2]; 1.93 µM in series [3]; 3.02 µM in the series with LoVo [4]; 3.15 µM in the series with SW480; 0.24 µM on Histone deacetylase 1. Also, the IC50 in series [8] was found to be 0.15 µM; at Histone deacetylase 8, 0.57 µM. Further, the Ratio IC50 with HCT-116 [7] stood at 4.

For orientation: IC50 means the point on the concentration scale where inhibition reaches its midpoint. As usually defined, the GI50 is the concentration giving 50% growth inhibition.
